Data from ChEMBL document CHEMBL1138759, “Nonpeptide alphavbeta3 antagonists. Part 11: discovery and preclinical evaluation of potent alphavbeta3 antagonists for the prevention and treatment of osteoporosis” (J Med Chem, 2004).

What was measured:
[1] = Clearance value in dog at 0.2 mg/kg dose in intravenous and 1 mg/kg of peroral; assay type: ADME, organism-based, Canis lupus familiaris; conditions: in vivo
How it was run: (§1)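 Dogs given compound in water at 0.2 mpk iv and 1 mpk po; oral bioavailability, plasma clearance and plasma half-life derived from plasma levels.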

Integrin alpha-V/beta-3 = Integrin alpha-V/beta-3 (Homo sapiens, UniProt P05106+P06756); assay: Inhibitory activity against alpha v beta-3 receptor using scintillation proximity assay (SPAV3); assay type: protein-complex assay
Integrin alpha-V/beta-3, sequence (P05106 27-788 limits assumed): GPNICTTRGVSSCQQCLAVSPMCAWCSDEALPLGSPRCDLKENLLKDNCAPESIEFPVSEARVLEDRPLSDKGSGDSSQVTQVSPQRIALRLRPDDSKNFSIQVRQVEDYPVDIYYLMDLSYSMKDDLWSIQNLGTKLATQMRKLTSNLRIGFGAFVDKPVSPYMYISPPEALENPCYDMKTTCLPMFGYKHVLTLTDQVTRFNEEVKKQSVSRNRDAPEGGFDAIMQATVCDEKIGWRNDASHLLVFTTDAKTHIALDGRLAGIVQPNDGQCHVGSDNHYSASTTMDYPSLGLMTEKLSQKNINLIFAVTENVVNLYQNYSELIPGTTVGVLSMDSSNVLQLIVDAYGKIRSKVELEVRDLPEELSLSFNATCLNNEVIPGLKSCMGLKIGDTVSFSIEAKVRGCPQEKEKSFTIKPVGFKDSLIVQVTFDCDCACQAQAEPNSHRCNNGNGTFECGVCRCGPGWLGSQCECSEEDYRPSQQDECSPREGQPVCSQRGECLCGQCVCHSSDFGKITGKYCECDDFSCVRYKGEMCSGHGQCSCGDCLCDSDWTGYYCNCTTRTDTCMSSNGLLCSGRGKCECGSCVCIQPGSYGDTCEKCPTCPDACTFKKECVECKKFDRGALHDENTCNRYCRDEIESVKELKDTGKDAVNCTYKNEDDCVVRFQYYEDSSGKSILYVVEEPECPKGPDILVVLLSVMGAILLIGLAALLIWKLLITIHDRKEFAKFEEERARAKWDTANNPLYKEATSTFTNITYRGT
Integrin alpha-V/beta-3, sequence (P06756 31-889 limits assumed): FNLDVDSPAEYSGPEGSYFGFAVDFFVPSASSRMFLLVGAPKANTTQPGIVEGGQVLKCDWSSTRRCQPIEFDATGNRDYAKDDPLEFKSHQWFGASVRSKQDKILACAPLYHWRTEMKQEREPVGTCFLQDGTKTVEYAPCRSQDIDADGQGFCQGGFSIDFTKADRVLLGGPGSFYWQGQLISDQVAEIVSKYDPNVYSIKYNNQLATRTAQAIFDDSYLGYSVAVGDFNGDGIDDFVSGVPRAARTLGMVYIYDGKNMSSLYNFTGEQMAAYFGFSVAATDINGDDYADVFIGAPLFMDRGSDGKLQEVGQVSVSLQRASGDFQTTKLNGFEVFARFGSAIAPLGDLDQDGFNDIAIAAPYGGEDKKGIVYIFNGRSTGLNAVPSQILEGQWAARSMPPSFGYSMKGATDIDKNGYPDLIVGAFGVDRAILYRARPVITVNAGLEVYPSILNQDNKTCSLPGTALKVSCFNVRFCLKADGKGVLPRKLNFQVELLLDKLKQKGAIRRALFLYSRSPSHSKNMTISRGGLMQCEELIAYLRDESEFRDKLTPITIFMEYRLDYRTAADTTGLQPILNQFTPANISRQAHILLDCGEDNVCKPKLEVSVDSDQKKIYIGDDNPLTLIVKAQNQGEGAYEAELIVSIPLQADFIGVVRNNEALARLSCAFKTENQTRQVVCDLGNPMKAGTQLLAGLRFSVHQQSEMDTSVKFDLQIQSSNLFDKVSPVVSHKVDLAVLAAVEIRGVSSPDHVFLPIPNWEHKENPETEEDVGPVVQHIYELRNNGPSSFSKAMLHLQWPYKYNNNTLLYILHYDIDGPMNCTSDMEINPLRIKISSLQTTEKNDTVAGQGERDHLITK
Integrin alpha-V/beta-3, sequence (P06756 891-1048 limits assumed): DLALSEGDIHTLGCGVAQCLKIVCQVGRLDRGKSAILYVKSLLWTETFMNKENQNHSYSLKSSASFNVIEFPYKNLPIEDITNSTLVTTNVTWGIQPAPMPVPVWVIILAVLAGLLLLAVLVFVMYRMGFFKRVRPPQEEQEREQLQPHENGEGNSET

[2] = h-Protein binding value of the compound; assay type: ADME; design: concentration or dose not given beside the values; conditions: human
How it was run: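 Binding in human plasma determined by high-throughput ultrafiltration of diluted plasma in pH 7.4 buffer.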

[3] = Half life in dog at 0.2 mg/kg dose in intravenous and 1 mg/kg of peroral; assay type: ADME, organism-based, Canis lupus familiaris; conditions: in vivo; how it was run: as §1
[4] = Bioavailability in dog (dose 0.2 mg/kg i.v. and 1 mg/kg p.o.); assay type: ADME, organism-based, Canis lupus familiaris; conditions: in vivo, po; how it was run: as §1
[5] = Partition coefficient (logP); assay type: physicochemical; conditions: octanol/water
How it was run: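 log P measured as partition between octanol and pH 7.4 buffer.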

Rattus norvegicus [6] = assay: Effect on distal femoral metaphysis (DFM)-bone mineral density (BMD) in ovariectomized female rats; OVX + 5f dosed orally 1 mg/kg; assay type: functional; conditions: route oral
How it was run: (§2)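 Female rats ovariectomized, then dosed orally q.d. at 1, 3 or 10 mg/kg starting within 24 h, for 28 days. Comparators were sham-operated rats, OVX rats on vehicle, and OVX rats on alendronate 0.003 mg/kg/d s.c. BMD (mg/cm2) measured at the distal femoral metaphysis, given as mean ± SEM. Groups compared by Kruskal–Wallis ANOVA with Student–Newman–Keuls post-hoc test.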

Rattus norvegicus [7] = assay: Effect on distal femoral metaphysis (DFM)-bone mineral density (BMD) in ovariectomized female rats; OVX + 5f dosed orally 3 mg/kg; assay type: functional; conditions: route oral; how it was run: as §2
Rattus norvegicus [8] = assay: Effect on distal femoral metaphysis (DFM)-bone mineral density (BMD) in ovariectomized female rats; OVX + 5f dosed orally 10 mg/kg; assay type: functional; conditions: route oral; how it was run: as §2
[9] = Half life in rat at 0.5 mg/kg dose in intravenous and 1 mg/kg of peroral; assay type: ADME, organism-based; conditions: in vivo
[10] = Half life in monkey at 0.2 mg/kg dose in intravenous and 1 mg/kg of peroral; assay type: ADME, organism-based; conditions: cercopithecidae, in vivo
[11] = Clearance value in rat at 0.5 mg/kg dose in intravenous and 1 mg/kg of peroral; assay type: ADME, organism-based; conditions: in vivo
[12] = Clearance value in monkey at 0.2 mg/kg dose in intravenous and 1 mg/kg of peroral; assay type: ADME, organism-based; conditions: cercopithecidae, in vivo
[13] = Bioavailability in rat (dose 0.5 mg/kg i.v. 1 mg/kg of p.o.); assay type: ADME, organism-based; conditions: in vivo, po
[14] = Bioavailability in monkey (dose 0.2 mg/kg i.v. and 1 mg/kg p.o.); assay type: ADME, organism-based; conditions: cercopithecidae, in vivo, po
Rattus norvegicus [15] = assay: Effect on distal femoral metaphysis (DFM)-bone mineral density (BMD) in ovariectomized female rats; OVX + 5e dosed orally 20 mg/kg/d; conditions: route oral
Rattus norvegicus [16] = assay: Effect on distal femoral metaphysis (DFM)-bone mineral density (BMD) in ovariectomized female rats; OVX + 5e dosed orally 30 mg/kg/d; conditions: route oral

SMILES | clearance [1] | IC50 (Integrin alpha-V/beta-3) | Activity [2] | half-life [3] | bioavailability [4] | logP ([5]; read-out: logP) | also measured
O=C(O)C[C@H](CCCCCCc1ccc2c(n1)NCCC2)c1ccc2c(c1)OCC2 | 7.9 mL/min/kg | 0.21 nM | 99.9% | 5.8 h | > 99% | 2.39 | –
O=C(O)CC(CCCCCCc1ccc2c(n1)NCCC2)c1cccc(F)c1 (stereo not drawn) | – | 0.93 nM | – | – | – | – | –
COc1ccc([C@@H](CCCCCCc2ccc3c(n2)NCCC3)CC(=O)O)cn1 | 5.1 mL/min/kg | 0.65 nM | 99.5% | 9.5 h | 49% | – | logP [5]: 1.67
O=C(O)CC(NC(=O)CCCCc1ccc2c(n1)NCCC2)c1cncnc1 (stereo not drawn) | 26 mL/min/kg | – | 44% | – | 10% | -1.2 | –
O=C(O)CC(/C=C/CCCCc1ccc2c(n1)NCCC2)c1cccc(F)c1 (stereo not drawn) | – | 7.2 nM | – | – | – | – | –
O=C(O)C[C@H](CCCCCCc1ccc2c(n1)NCCC2)c1cnc2ccccc2c1 | 3 mL/min/kg | 0.2 nM | > 99.9% | 5 h | 65% | 2.39 | –
O=C(O)C[C@H](NC(=O)CCCCc1ccc2c(n1)NCCC2)c1cccc(F)c1 | – | 27.7 nM | – | – | – | – | –
Cc1ncc([C@@H](CCCCCCc2ccc3c(n2)NCCC3)CC(=O)O)cn1 | 2.5 mL/min/kg | 0.08 nM | 96% | 9.5 h | 83% | 0.43 | DFM (Rattus norvegicus [6]): 158.3 mg/cm2; DFM (Rattus norvegicus [7]): 173 mg/cm2; DFM (Rattus norvegicus [8]): 176 mg/cm2; half-life [9]: 5.1 h; half-life [10]: 17 h; clearance [11]: 3.6 mL/min/kg; clearance [12]: 4.5 mL/min/kg; bioavailability [13]: 100%; bioavailability [14]: 75%
COc1ncc([C@@H](CCCCCCc2ccc3c(n2)NCCC3)CC(=O)O)cn1 | 4.3 mL/min/kg | 0.11 nM | 97% | 6.8 h | 100% | 0.65 | –
CC(C)c1ncc([C@@H](CCCCCCc2ccc3c(n2)NCCC3)CC(=O)O)cn1 | – | 0.52 nM | 99% | – | – | 1.32 | –
O=C(O)C[C@H](CCCCCCc1ccc2c(n1)NCCC2)c1cncnc1 | 3.9 mL/min/kg | 0.07 nM | 94% | 6.4 h | 66% | 0.1 | half-life [9]: 4.5 h; half-life [10]: 2.3 h; clearance [11]: 30 mL/min/kg; clearance [12]: 19 mL/min/kg; bioavailability [13]: 45%; bioavailability [14]: 46%; DFM (Rattus norvegicus [15]): 150.8 mg/cm2; DFM (Rattus norvegicus [16]): 153.2 mg/cm2
